Experimental data reported in ChEMBL document CHEMBL2016491, “Synthesis and structure-activity relationships of (aryloxy)quinazoline ureas as novel, potent, and selective vascular endothelial growth factor receptor-2 inhibitors” (J Med Chem, 2012).

Tests used:
[1] = Solubility of the compound; assay type: physicochemical
HT-29 [2] = assay: Antiproliferative activity against human HT-29 cells at 10 uM after 72 hrs by MTS assay; assay type: functional; settings: HT-29, 72 h
How it was run: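 Single-concentration test at 10 μM, with compound in <0.1% DMSO. Cells were plated at 3000/well in triplicate, given a 24 h pre-incubation, then treated for 72 h at 37 °C, 5% CO2. Growth inhibition (%) was read by MTS. HT29 was grown in DMEM + Glutamax-I with 10% FBS. Mean of at least three independent experiments.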

MCF7 [3] = assay: Antiproliferative activity against human MCF7 cells at 10 uM after 72 hrs by MTS assay; assay type: functional; settings: MCF7, 72 h
PC-3 = assay: Antiproliferative activity against human PC3 cells at 10 uM after 72 hrs by MTS assay; assay type: functional; settings: PC-3, 72 h
[4] = target: Vascular endothelial growth factor receptor 2 (Homo sapiens, UniProt P35968); assay: Inhibition of recombinant human VEGFR-2 using poly(Glu4/Tyr) and [gamma32P]ATP as substrate after 1 hr by scintillation counting
[5] = target: Epidermal growth factor receptor (Homo sapiens, UniProt P00533); assay: Inhibition of human EGFR expressed in human A431 cells using poly(Glu4/Tyr) and [gamma32P]ATP as substrate after 1 hr by scintillation counting; design: species or system A-431
HT-29 [6] = assay: Antiproliferative activity against human HT-29 cells after 72 hrs by MTS assay; settings: HT-29, 72 h
MCF7 [7] = assay: Antiproliferative activity against human MCF7 cells after 72 hrs by MTS assay; settings: MCF7, 72 h

Chain of Vascular endothelial growth factor receptor 2 (P35968 whole entry): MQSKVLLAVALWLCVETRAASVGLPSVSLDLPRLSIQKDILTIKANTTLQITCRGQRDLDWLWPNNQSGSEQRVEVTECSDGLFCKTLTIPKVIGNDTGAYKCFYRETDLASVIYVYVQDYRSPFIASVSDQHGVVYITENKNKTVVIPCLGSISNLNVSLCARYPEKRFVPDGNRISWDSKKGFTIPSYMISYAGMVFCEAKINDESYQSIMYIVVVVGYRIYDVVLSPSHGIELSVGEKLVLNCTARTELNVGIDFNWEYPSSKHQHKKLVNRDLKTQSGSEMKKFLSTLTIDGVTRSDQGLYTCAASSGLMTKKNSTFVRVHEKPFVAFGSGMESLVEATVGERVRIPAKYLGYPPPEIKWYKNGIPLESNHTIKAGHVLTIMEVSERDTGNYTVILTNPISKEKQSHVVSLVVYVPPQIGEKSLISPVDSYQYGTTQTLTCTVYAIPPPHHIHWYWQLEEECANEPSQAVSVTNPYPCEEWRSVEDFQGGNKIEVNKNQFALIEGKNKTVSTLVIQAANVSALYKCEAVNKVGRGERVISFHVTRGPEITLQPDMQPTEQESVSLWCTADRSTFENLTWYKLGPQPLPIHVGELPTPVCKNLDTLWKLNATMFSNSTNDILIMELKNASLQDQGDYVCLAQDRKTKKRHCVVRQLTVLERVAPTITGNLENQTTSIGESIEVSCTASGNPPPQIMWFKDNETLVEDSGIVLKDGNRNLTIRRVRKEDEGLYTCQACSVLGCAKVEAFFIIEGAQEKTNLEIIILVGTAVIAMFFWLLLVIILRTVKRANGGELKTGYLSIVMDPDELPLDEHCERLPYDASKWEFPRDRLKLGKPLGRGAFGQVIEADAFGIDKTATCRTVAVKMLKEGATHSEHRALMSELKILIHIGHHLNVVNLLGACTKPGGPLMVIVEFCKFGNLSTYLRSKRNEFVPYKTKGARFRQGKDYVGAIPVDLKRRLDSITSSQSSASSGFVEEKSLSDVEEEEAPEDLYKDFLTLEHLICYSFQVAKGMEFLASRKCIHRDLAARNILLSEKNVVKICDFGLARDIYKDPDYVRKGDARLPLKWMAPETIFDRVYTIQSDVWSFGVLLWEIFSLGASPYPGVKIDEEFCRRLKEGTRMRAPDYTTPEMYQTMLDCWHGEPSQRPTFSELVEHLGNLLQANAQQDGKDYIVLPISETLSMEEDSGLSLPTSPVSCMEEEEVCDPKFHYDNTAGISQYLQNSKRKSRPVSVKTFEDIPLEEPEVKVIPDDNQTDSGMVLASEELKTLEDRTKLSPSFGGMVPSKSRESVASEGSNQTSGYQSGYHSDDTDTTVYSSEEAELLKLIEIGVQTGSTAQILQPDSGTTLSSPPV
Chain of Epidermal growth factor receptor (P00533 whole entry): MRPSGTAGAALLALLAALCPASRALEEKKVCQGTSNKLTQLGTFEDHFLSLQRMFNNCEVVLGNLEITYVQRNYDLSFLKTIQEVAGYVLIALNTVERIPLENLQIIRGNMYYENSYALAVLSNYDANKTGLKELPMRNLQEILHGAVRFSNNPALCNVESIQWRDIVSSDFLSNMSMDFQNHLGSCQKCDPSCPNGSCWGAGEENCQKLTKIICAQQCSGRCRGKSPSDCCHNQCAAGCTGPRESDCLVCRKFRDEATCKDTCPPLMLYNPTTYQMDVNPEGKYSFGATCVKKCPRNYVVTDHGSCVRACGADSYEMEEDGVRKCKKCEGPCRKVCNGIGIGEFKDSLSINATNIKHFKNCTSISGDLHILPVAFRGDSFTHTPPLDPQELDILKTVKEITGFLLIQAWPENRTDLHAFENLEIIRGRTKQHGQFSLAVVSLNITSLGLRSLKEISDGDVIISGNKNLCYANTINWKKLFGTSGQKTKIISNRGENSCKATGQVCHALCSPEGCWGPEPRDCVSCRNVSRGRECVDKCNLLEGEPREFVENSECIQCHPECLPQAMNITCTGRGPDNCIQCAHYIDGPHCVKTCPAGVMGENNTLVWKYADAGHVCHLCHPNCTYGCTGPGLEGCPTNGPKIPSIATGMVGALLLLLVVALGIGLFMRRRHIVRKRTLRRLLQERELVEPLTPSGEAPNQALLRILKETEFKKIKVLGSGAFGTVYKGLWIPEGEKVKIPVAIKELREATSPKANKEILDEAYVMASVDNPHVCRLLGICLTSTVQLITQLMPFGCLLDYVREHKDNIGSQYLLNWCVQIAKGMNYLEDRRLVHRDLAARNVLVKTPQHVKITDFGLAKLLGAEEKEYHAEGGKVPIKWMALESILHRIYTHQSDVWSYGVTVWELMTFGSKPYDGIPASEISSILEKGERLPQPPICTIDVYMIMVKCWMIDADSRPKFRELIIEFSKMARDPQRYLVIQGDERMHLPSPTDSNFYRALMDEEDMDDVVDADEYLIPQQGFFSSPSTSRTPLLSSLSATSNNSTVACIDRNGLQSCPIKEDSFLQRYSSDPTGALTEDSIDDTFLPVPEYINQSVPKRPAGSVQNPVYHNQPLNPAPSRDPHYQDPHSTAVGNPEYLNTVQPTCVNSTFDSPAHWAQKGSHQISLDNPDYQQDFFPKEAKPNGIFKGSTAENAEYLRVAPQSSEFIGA

Row | solubility [1] | IC50 [4] | IC50 [5] | IC50 (HT-29 [6]) | IC50 (MCF7 [7]) | Compound | inhibition at 10 µM (HT-29 [2]) | inhibition at 10 µM (MCF7 [3]) | inhibition at 10 µM (PC-3)
1 | Insoluble | – | – | – | – | COc1cc2ncnc(Oc3ccc(NC(=O)Nc4ccccc4)cc3)c2cc1OC | 10% | 12% | 23%
2 | Insoluble | – | – | – | – | COc1cc2ncnc(Oc3cccc(NC(=O)Nc4ccccc4)c3)c2cc1OC | – | – | –
3 | Insoluble | – | – | – | – | COc1ccc(NC(=O)Nc2cccc(Oc3ncnc4cc(OC)c(OC)cc34)c2)cc1 | – | – | –
4 | – | – | – | – | – | COc1cc2ncnc(Nc3ccc(Br)cc3F)c2cc1OC | 0% | 31% | 1%
5 | Insoluble | 9.8 µM | – | – | – | COc1cc2ncnc(Oc3ccc(F)c(Cl)c3)c2cc1OC | 0% | 0% | 5%
6 | – | – | – | – | – | COC(=O)Nc1ccc(Nc2ncnc3cc(OC)c(OC)cc23)cc1 | 10% | 27% | 2%
7 | Insoluble | – | – | – | – | COC(=O)Nc1ccc(Oc2ncnc3cc(OC)c(OC)cc23)cc1 | – | – | –
8 | – | – | – | – | – | CCOC(=O)Nc1ccc(Nc2ncnc3cc(OC)c(OC)cc23)cc1 | 16% | 6% | 12%
9 | Insoluble | – | – | – | – | CCOC(=O)Nc1ccc(Oc2ncnc3cc(OC)c(OC)cc23)cc1 | – | – | –
10 | Insoluble | – | – | – | – | CCCCNC(=O)Nc1ccc(Oc2ncnc3cc(OC)c(OC)cc23)cc1 | – | – | –
11 | Insoluble | – | – | – | – | COc1cc2ncnc(Oc3ccc(NC(=O)Nc4ccc(Br)cc4)cc3)c2cc1OC | – | – | –
12 | Insoluble | – | – | – | – | COc1cc2ncnc(Oc3ccc(NC(=O)Nc4ccc(F)cc4F)cc3)c2cc1OC | – | – | –
13 | Insoluble | – | – | – | – | COc1cc2ncnc(Oc3ccc(NC(=O)Nc4ccc(F)c(Cl)c4)cc3)c2cc1OC | – | – | –
14 | Insoluble | – | – | – | – | COc1cc2ncnc(Oc3ccc(NC(=O)Nc4ccc5ccccc5c4)cc3)c2cc1OC | – | – | –
15 | Insoluble | – | – | – | – | COc1ccc(NC(=O)Nc2ccc(Oc3ncnc4cc(OC)c(OC)cc34)cc2)cc1 | 9% | 0% | 12%
16 | – | 4.65 µM | > 10 µM | – | – | CCNC(=O)Nc1ccc(Nc2ncnc3cc(OC)c(OC)cc23)cc1 | 0% | 6% | 0%
17 | – | – | > 10 µM | – | – | CCC(=O)Nc1ccc(Nc2ncnc3cc(OC)c(OC)cc23)cc1 | – | – | –
18 | – | 4 µM | – | – | – | CCCC(=O)Nc1ccc(Nc2ncnc3cc(OC)c(OC)cc23)cc1C | 0% | 5% | 0%
19 | – | – | – | – | – | COC(=O)Nc1ccc(Nc2ncnc3cc(OC)c(OC)cc23)cc1Cl | 22% | 0% | 19%
20 | – | – | – | – | – | CCCOC(=O)Nc1ccc(Nc2ncnc3cc(OC)c(OC)cc23)cc1C | 18% | 0% | 6%
21 | – | – | – | – | – | CCCCOC(=O)Nc1ccc(Nc2ncnc3cc(OC)c(OC)cc23)cc1C | 13% | 33% | 4%
22 | – | – | 5.8 µM | – | – | COc1cc2ncnc(Nc3ccc(NC(=O)OC(C)C)c(C)c3)c2cc1OC | – | – | –
23 | – | 5.8 µM | > 10 µM | – | – | CCCCNC(=O)Nc1ccc(Nc2ncnc3cc(OC)c(OC)cc23)cc1 | 16% | 26% | 14%
24 | – | – | > 10 µM | – | – | COc1cccc(NC(=O)Nc2ccc(Nc3ncnc4cc(OC)c(OC)cc34)cc2)c1 | – | – | –
25 | – | 6.9 µM | 9.9 µM | 5.9 µM | – | CCN(CC)CCOc1cc2ncnc(Nc3ccc(F)c(Cl)c3)c2cc1OC | – | 26% | 36%

Row | solubility [1] | IC50 [4] | IC50 [5] | IC50 (HT-29 [6]) | IC50 (MCF7 [7]) | Compound | inhibition at 10 µM (HT-29 [2]) | inhibition at 10 µM (MCF7 [3]) | inhibition at 10 µM (PC-3)
26 | – | 1 µM | > 10 µM | 7.5 µM | – | CCN(CC)CCOc1cc2ncnc(Nc3ccc(Br)cc3F)c2cc1OC | – | 10% | 16%
27 | – | 6.45 µM | 9.45 µM | 2.55 µM | 9.6 µM | CCN(CC)CCOc1cc2ncnc(Nc3ccc(C)c(Br)c3)c2cc1OC | – | – | 36%
28 | – | 5.2 µM | > 10 µM | – | – | CCN(CC)CCOc1cc2ncnc(Nc3ccc(NC(=O)OC)c(Cl)c3)c2cc1OC | 38% | 0% | 0%
29 | – | 3.35 µM | – | 5.45 µM | – | CCOC(=O)Nc1ccc(Nc2ncnc3cc(OCCN(CC)CC)c(OC)cc23)cc1Cl | – | 0% | 0%
30 | – | 6.95 µM | > 10 µM | – | – | CCN(CC)CCOc1cc2ncnc(Nc3ccc(NC(=O)OC)c(C)c3)c2cc1OC | 1% | 0% | 0%
31 | – | – | – | – | – | CCOC(=O)Nc1ccc(Nc2ncnc3cc(OCCN(CC)CC)c(OC)cc23)cc1C | 11% | 0% | 0%
32 | – | 6.6 µM | > 10 µM | – | – | CCNC(=O)Nc1ccc(Nc2ncnc3cc(OCCN(CC)CC)c(OC)cc23)cc1 | 0% | 0% | 0%
33 | – | 7.45 µM | 9.1 µM | – | – | CCN(CC)CCOc1cc2c(Nc3ccc(Br)cc3F)ncnc2cc1OC | 35% | 0% | 0%
34 | – | – | – | – | – | CCOC(=O)Nc1ccc(Nc2ncnc3cc(OC)c(OCCN(CC)CC)cc23)cc1C | 36% | 0% | 0%
35 | – | 5.3 µM | > 10 µM | 3.6 µM | 7.7 µM | CCCCOc1cc2c(Nc3ccc(Br)cc3F)ncnc2cc1OCCN(CC)CC | – | – | 31%
36 | – | 7.4 µM | > 10 µM | 2.55 µM | – | CCCCOc1cc2c(Nc3ccc(NC(=O)OC)c(Cl)c3)ncnc2cc1OCCN(CC)CC | – | 33% | 11%
37 | – | – | 9.15 µM | 2.5 µM | 7.1 µM | CCCCOc1cc2c(Nc3ccc(NC(=O)OCC)c(Cl)c3)ncnc2cc1OCCN(CC)CC | – | – | 40%
38 | – | 9.4 µM | > 10 µM | 6.15 µM | – | CCCCOc1cc2c(Nc3ccc(NC(=O)OC)c(C)c3)ncnc2cc1OCCN(CC)CC | – | 0% | 0%
39 | – | – | – | 5.8 µM | – | CCCCOc1cc2c(Nc3ccc(NC(=O)OCC)c(C)c3)ncnc2cc1OCCN(CC)CC | – | 0% | 0%
40 | Insoluble | – | – | – | – | COc1cc2ncnc(Oc3cccc(NC(C)=O)c3)c2cc1OC | – | – | –
41 | Insoluble | – | > 10 µM | – | – | COc1cccc(NC(=O)Nc2ccc(Oc3ncnc4cc(OC)c(OC)cc34)cc2)c1 | – | – | –
42 | Insoluble | 0.006 µM | > 10 µM | 9.1 µM | 9.8 µM | COc1cc2ncnc(Oc3ccc(NC(=O)Nc4cccc(Br)c4)cc3)c2cc1OC | – | – | 35%
43 | Insoluble | 0.04 µM | > 10 µM | – | – | COc1cc2ncnc(Oc3ccc(NC(=O)Nc4ccc(Br)cc4)c(C)c3)c2cc1OC | 2% | 3% | 7%
44 | Insoluble | 0.004 µM | > 10 µM | – | – | COc1cc2ncnc(Oc3ccc(NC(=O)Nc4cccc(Br)c4)c(C)c3)c2cc1OC | 36% | 30% | 25%
45 | Insoluble | – | > 10 µM | – | – | COc1cc2ncnc(Oc3ccc(NC(=O)Nc4ccc(F)c(Cl)c4)c(C)c3)c2cc1OC | – | – | –
46 | Insoluble | – | > 10 µM | – | – | COc1cc2ncnc(Oc3ccc(NC(=O)Nc4ccc5ccccc5c4)c(C)c3)c2cc1OC | – | – | –
47 | Insoluble | – | – | – | – | COc1cc2ncnc(Oc3ccc(NC(=O)NC4CCCCC4)cc3)c2cc1OC | – | – | –
48 | – | 0.8 µM | 3.6 µM | – | – | COc1cc2ncnc(Nc3ccc(Br)cc3)c2cc1OC | 2% | 42% | 37%
49 | – | 7 µM | 4.3 µM | – | – | COc1cc2ncnc(Nc3ccccc3)c2cc1OC | 0% | 7% | 9%
